Sampled rows, rich in hits. Any-hit rate of the full collection: about 3.7%.
E-sel inducer: E-selectin induction in HUVECs, primary screen, imaging, HUVEC, immunofluorescence imaging, single point; P16581; normalized: neutral wells 0, TNF-alpha wells 100; activation, % at 7.58 µM; actives 0.37% (n = 260,000); AID 686992, 2013;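 active means mean E-selectin-positive cell signal at least 10% of the positive control, reached in at least 60% of replicates, without over 20% cell loss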
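Assay system: HUVEC primary endothelial cells. Input: 3,000 HUVEC seeded per well. Doses: one compound dose added by pin transfer. Read-out basis: % PE-positive cells. Benchmarks: TNF-alpha high, DMSO low. Detection: immunofluorescence imaging. Buffer or medium: EGM-2, gelatin.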
DENV2 CPE rescue: inhibitors of DENV2 cytopathic effect, primary screen, cell-based, plate reader, single concentration; DENV2-infected cells, cytopathic effect rescue; CPE inhibition, % at 9.99 µM; actives 1.7% (n = 350,000); AID 651640, 2012; in the data active means CPE inhibition above about 20%, passing the limit was not always enough; tested in BHK-21 cells;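 further: 0% = median of neutral control wells and 100% = median of positive control wells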
CFTR F508del cor: F508del CFTR correction, initial screen, CFBE line, single point | CFBE cells, YFP halide quenching; stimulated with forskolin plus potentiator P3; % fluorescence drop versus neutral controls | activity (quench increase), % at 7.58 µM | actives 0.36% (n = 350,000) | AID 720511, 2013;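 active means mean added fluorescence quench of at least 8% versus neutral control, with both replicates also reaching 8%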;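 further: cells transiently co-express mutant CFTR-F508del with the halide-sensitive YFP; corrector assay measuring rescue of mutant channel to the surface after 24 h compound exposure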
ERAP1 HTS inh: human ERAP1 aminopeptidase inhibitors, primary screen, biochemical, single point, plate reader. Endoplasmic reticulum aminopeptidase 1 (Homo sapiens), Q9NZ08. recombinant ERAP1, Leu-AMC fluorescence, 60 min. inhibition, % at 10.7 µM. actives 0.15% (n = 340,000). AID 652197, 2013;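 active means mean replicate inhibition of at least 30%, or all replicates individually reaching that 30% level; inactive means mean below 30% and not every replicate reaching it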;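 further: 0% = neutral control wells and 100% = L-leucinethiol positive control wells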
Target sequence (Q9NZ08 whole entry, looked up): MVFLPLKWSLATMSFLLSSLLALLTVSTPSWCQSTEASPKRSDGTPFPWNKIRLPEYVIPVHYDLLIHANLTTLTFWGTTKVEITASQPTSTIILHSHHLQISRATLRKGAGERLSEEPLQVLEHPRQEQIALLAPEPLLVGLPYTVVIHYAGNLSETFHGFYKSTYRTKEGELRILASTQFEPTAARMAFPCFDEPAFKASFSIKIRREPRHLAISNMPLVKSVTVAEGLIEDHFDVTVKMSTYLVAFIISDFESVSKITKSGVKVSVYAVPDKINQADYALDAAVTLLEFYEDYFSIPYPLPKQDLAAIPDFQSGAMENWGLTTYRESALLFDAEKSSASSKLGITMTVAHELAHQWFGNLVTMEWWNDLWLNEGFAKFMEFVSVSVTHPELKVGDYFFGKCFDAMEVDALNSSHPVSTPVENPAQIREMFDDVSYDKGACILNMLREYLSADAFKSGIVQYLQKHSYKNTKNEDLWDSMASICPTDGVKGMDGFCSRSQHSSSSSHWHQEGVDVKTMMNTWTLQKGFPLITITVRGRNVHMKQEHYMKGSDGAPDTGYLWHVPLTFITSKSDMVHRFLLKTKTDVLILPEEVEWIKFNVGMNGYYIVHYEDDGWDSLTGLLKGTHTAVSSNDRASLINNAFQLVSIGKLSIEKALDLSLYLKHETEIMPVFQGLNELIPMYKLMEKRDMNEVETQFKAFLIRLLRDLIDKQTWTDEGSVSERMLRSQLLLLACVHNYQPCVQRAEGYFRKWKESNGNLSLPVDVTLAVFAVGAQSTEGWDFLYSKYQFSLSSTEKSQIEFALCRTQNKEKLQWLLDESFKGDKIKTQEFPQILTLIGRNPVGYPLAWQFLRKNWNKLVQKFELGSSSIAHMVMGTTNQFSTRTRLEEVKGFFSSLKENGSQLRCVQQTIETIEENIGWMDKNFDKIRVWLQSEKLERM
FGF22 binding: binders of human FGF22 protein, primary screen, FGF22 synaptogenesis inhibitor project, biophysical, thermal shift, single point | Fibroblast growth factor 22 (Homo sapiens), Q9HCT0 | recombinant FGF22 thermal shift, SYPRO orange fluorescence; percent of sucrose octasulfate shift, DMSO zero | activity (Tm shift, normalised), % at 9.99 µM | actives 1.5% (n = 340,000) | AID 651658, 2012;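 active means mean Tm shift, scaled 0 neutral to 100 positive control, at about 1.3% or above, every replicate too, limit read from the data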
* marks the source's active call; other numbers are inactive results; ? = inconclusive; nt = not tested or not shown; ! = not confirmed by another sample.

SMILES	E-sel inducer	DENV2 CPE rescue	CFTR F508del cor	ERAP1 HTS inh	FGF22 binding
C[C@H]1CN([C@@H](C)CO)C(=O)c2cccc(NC(=O)c3ccncc3)c2O[C@H]1CN(C)Cc1ccc(C(F)(F)F)cc1	0	24*	2	-2	-1
C[C@@H]1CCCCO[C@H](CN(C)C(=O)c2ccncc2)[C@@H](C)CN([C@@H](C)CO)C(=O)c2cc(NC(=O)CCC(F)(F)F)ccc2O1	1	13	0	nt	0
CN1C(=O)c2cc(NC(=O)c3ccc(F)c(F)c3)ccc2OC[C@@H]2O[C@@H](CC(=O)N[C@@H]3CCN(Cc4ccccc4)C3)CC[C@@H]21	0	0	nt	-1	0
O=C(C1CCCCC1)N1CC[C@@H]2[C@H]1c1cc(C#Cc3ccc(F)cc3)ccc1N[C@@H]2CO	0	20	0	1	0
C[C@H](CO)N1C[C@H](C)[C@@H](CN(C)CC2CCOCC2)Oc2cc(C3=CCCC3)ccc2S1(=O)=O	0	-5	-6	nt	0
CCN(CC)CCCNc1nc2ccccc2c2[nH]c3ccc(OC)cc3c12	1	13	17*	-33	0
COC(=O)c1ccc(NC(=O)C2CCCN(S(C)(=O)=O)C2)cc1 (stereo not drawn)	nt	4	-2	5	43*
Cn1ccsc1=NC(=O)c1ccc(=O)[nH]c1	nt	-3	-1	34*	0
CC(C)c1ccc(CN2CCN(S(=O)(=O)c3ccc(Cl)s3)CC2)cc1	0	0	30*	4	0
CNc1ccccc1C(=O)OCC(=O)c1ccc(F)cc1	nt	0	-4	-2	43
CCN1C[C@@H]2[C@@H]3C(=O)N(Cc4ccccc4)C(=O)[C@@H]3[C@](Cc3ccccc3)(C1=O)N2C(=O)c1ccc(Br)cc1	0	68*	1	-4	0
CCCOc1ccc(C(=O)Nc2ccc(S(=O)(=O)N3C[C@@H]4C[C@@H](C3)c3cccc(=O)n3C4)cc2)cc1	nt	31*	3	-6	0
O=C(Nc1ccc(S(=O)(=O)NC2=NCCCCC2)cc1)c1ccccc1Cl	nt	12	4	2	0
COc1ccccc1Oc1ccc(NC(=O)c2ccc(Cl)cc2)cc1	-1	0	-4	2	0
Cc1cccc(C)c1N1C(=O)CC(Sc2ccccc2N)C1=O (stereo not drawn)	0	1	3	-1	44*
CC(C)CCN(N=O)[C@@H](Cc1ccccc1)CN(N=O)[C@@H](Cc1ccccc1)CN(C)N=O	0	?	-3	0	0
COC(=O)[C@@H]1[C@@H](CO)[C@@H]2Cn3c(cccc3=O)[C@@H]2N1C(=O)C1CCCC1	0	?	0	0	nt
CCCNC(=O)Nc1ccc2c(c1)C(=O)N(C)C[C@@H](OC)[C@H](C)CN(CCC(F)(F)F)[C@H](C)CO2	0	nt	3	nt	nt
CN(C)C(=O)C[C@H]1CC[C@@H]2[C@@H](COc3ccc(NC(=O)Nc4cccc(Cl)c4)cc3C(=O)N2C)O1	0	-13	0	-1	0
C[C@H](CO)N1C[C@H](C)[C@H](CN(C)Cc2ccc(C(F)(F)F)cc2)Oc2c(NS(C)(=O)=O)cccc2C1=O	-4	-4	-1	0	0
CN(C)CCCCCCNC(=O)[C@@H]1C[C@@H]2C(=O)NCC(=O)N2[C@@H]1c1cccc(OCCO)c1	nt	10	1	-1	0
CCC(=O)Nc1cc(-c2cc3ccccc3oc2=O)ccc1OC	nt	1	-4	10	43*

Compound activity: PubChem, Broad Institute
